Experiments:
MS2 coat protein [1] = assay: apparent Kd, MS2 coat protein; higher = weaker binding; RNA-MaP array; theophylline 2 mM where present; conditions: designed as: OFF switch for theophylline
Summary of the method: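 Designs were transcribed by stalled E. coli RNA polymerase on Illumina sequencing-chip clusters. They were titrated with SNAP-549-labelled MS2 coat protein from 0.7 or 1.5 nM, doubling to 3 µM, without and then with constant ligand. Buffer: 100 mM Tris-HCl pH 7.5, 80 mM KCl, 4 mM MgCl2, BSA, DTT, yeast tRNA, Tween-20. Green signal was normalised to red-channel RNA signal and control-cluster median Fmax. Apparent Kd is the median of filtered per-cluster binding-curve fits.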

MS2 coat protein [2] = assay: apparent Kd, MS2 coat protein; higher = weaker binding; RNA-MaP array
Summary of the method: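 Incubations were done at room temperature with fluorescently labeled MS2 coat protein at 1.5 nM to 3 μM and designed RNAs transcribed on an Illumina sequencing chip from sequenced DNA templates, with or without input ligand. Apparent Kd is the median of binding curves fitted for each cluster. Designs with fewer than 10 measured clusters were excluded.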

[3] = designed as: ON switch for flavin mononucleotide, no ligand
[4] = ligand present: flavin mononucleotide, designed as: ON switch for flavin mononucleotide
[5] = designed as: OFF switch for flavin mononucleotide, no ligand
[6] = ligand present: flavin mononucleotide, designed as: OFF switch for flavin mononucleotide

Sequence	apparent Kd (MS2 coat protein [2]; [5])	apparent Kd (MS2 coat protein [2]; [6])	further results
CGCAACCCUAAGGGAUUGUGGUUAUUAGAUACCAGUAUGAUGCAAUACCCUUGGCAGCUAAUACAUGAGGAUCACCCAUGUUGCG			apparent Kd (MS2 coat protein [1]; ligand present: theophylline): 59.5 nM
UCUGGGUCCGCAAGGACCUGGAGUUGCGAUACCAGCACGGUAACGUGCCCUUGGCAGCGCACAUGAGGAUCACCCAUGUGGUGUU			apparent Kd (MS2 coat protein [1]; no ligand): 261 nM; apparent Kd (MS2 coat protein [1]; ligand present: theophylline): 436 nM
CAUGCUAACAUGAGGAUCACCCAUGUUCCGGCGUAAACUGCACAGGAUAUCGAGAAUUUACAAGCCGAGAAGGGUGCGUAGCAU			apparent Kd (MS2 coat protein [2]; [3]): 195 nM; apparent Kd (MS2 coat protein [2]; [4]): 71.7 nM
AUGAUAUGGGACAUGAGGAUCACCCAUGUCGGCUUUGUCACGCAGGAUAUUGCGACUCAAAUCGUCAAGAAGGGCGGAGACUCC	21.5 nM	19.6 nM	
GGCCUCACAUGAGGAUCACCCAUGUUACUACUUGUUCGAUUGGAGGAUAUCUCUAGAAUUUACUGAGAGAAGGCCAAUAUGGGA	236 nM	191 nM	
CAUGGAUAAGGAUAUACAUGAGGAUCACCCAUGUAUAGAAGGAUACAAAGAUAAGAAUGUAGAAGGUAUUGGUU	9.75 nM	8.44 nM	
GAUACUACAUAGAAGGUACCGAUGAGCAAUUAACAAUGUGCGGCAACAUGAGGAUCACCCAUGUGUAAGGAUAUAUGCAGAACA	20.9 nM	15.5 nM	
UGUUGGGAAACAGGAUAUGAGCUUAAAGCACAAGGGAUUCGCACAUGAGGAUCACCCAUGUAACGUCAGAAGGGUUUGUUUGUA	51.2 nM	42.2 nM	
UCAGGACAUGAGGAUCACCCAUGUUGUCAAACCAAAGGAUAUAGGCUGAUCGAAAGAGAACUAGAAGGUUGCGAUU			apparent Kd (MS2 coat protein [2]; [3]): 20.1 nM; apparent Kd (MS2 coat protein [2]; [4]): 15.6 nM
AAGCGUUCAGGAUAUACAUGAGGAUCACCCAUGUAAUGGAUGCUGCAUUACCGGGCGAGUAGAAGGGAAACGUC	6.09 nM	6.24 nM	
GUGAGACAUGAGGAUCACCCAUGUUAGGAUAUUAAACUGGUUUAGUCUGUGACCGACGUAAGAAGGAACUUGAU	13.1 nM	11.7 nM	
GAGGCAACGAUGGAGGAUAUACUAGGUAAUACAUGAGGAUCACCCAUGUGAGAAAGAGAGUACAUGUAGAAGGCCAGAUAUGCGGU			apparent Kd (MS2 coat protein [2]; [3]): 30.5 nM; apparent Kd (MS2 coat protein [2]; [4]): 11.8 nM
UGGGAACGAGGAUAUACAUGAGGAUCACCCAUGUUCAAGAUUCGGGUAUAAUGCCUCAGUAGAAGGCGUAAGCA	107 nM	108 nM	
GUGGCUUCGGUGAGGAUAUGUCCGAUAAAACUGAGACAGAAGGCACAUGAGGAUCACCCAUGUAGCGUUGAUUC	17.5 nM	44.5 nM	
CGGGAACGAUAUGAUACCAGCCUGCGAAAGAAUGCUUAGUACAUGAGGAUCACCCAUGUAGGCCCUUGGCAGCAUCGACUCAAGU			apparent Kd (MS2 coat protein [2]; designed as: OFF switch for theophylline, no ligand): 14.8 nM; apparent Kd (MS2 coat protein [2]; ligand present: theophylline, designed as: OFF switch for theophylline): 19.7 nM
GUACUGCAGUUAGGAUAUACCGGAGGAUUAUACACCUACUAACAUGAGGAUCACCCAUGUCUCUCGUAGAAGGAACAUAUUAGC			apparent Kd (MS2 coat protein [2]; [3]): 20.9 nM; apparent Kd (MS2 coat protein [2]; [4]): 16.5 nM
CCAAUGCAAGGAUAUACAAAAGACUCACUAAAUAGAACAAAACAUGAGGAUCACCCAUGUAGAAGGUGCUGAAC	12.3 nM	13.6 nM	
UGACCACAUGAGGAUCACCCAUGUCAGGAUAUAGGUACACUGGUACAGCCUUUUCGGCCUAGAAGGGACUCUCU	9.09 nM	8.42 nM	
UUGUGACAUGAGGAUCACCCAUGUGAGGAUAUUCUGCUUGUGGAUAGUACGACUUGAUGAAGAAGGCACGUUAU	34.7 nM	33.3 nM	
CACAUGUCAGGAUAUAGCGAUACAGUUCGACCACUUACUGCCUAGAAGGGACAUGAGGAUCACCCAUGUAAAAG	26.1 nM	61.2 nM	
CUAGGCGUGCAGAAGGCGGAAAUAUUUCGUGGCCGAGGAUAUGCUGAUAUAUCGCAAGUGACAUGAGGAUCACCCAUGUGUCUA			apparent Kd (MS2 coat protein [2]; [3]): 16.6 nM; apparent Kd (MS2 coat protein [2]; [4]): 14.2 nM
UGGCCGUAGAAGAAGGAGGACACCGUUUUGUCACGGACAUGAGGAUCACCCAUGUAGAUAAUUGCCUAGGAUAUUCGCUCAUUU			apparent Kd (MS2 coat protein [2]; [3]): 15.9 nM; apparent Kd (MS2 coat protein [2]; [4]): 7.52 nM
AUAAUCAAAGGAUAUGGCUAAGCACACAUGAGGAUCACCCAUGUGAUCGUUCGUACAGUUCCAGAAGGUUGGUCCA	15 nM	13.3 nM	
GAUAAAGUAGGAUAUACAUGAGGAUCACCCAUGUAGAGAGGAGAGCGUGCGAGAACCAGUAGAAGGACUAAACA	13.9 nM	12.4 nM	
CCUUGUGUGAAGGAUAUAGGUUUAUGUUUCUGUCUAGAAGGUCACACAUGAGGAUCACCCAUGUAUAUCCUAGA	18.3 nM	51.6 nM	
AAUAUAAACGUCAGGAUAUUCACGAUAAACAAAUAGAAGAAGGGACAUGAGGAUCACCCAUGUAAACAUGAGUA	11.6 nM	18.3 nM	
